# Columns and labels:
# [1] = cited from earlier work
# [2] = Baboon arterial plasma analysis of unmetabolized radiotracer during PET; assay type: in vivo
# HDAC = details: cited from earlier work
# tumor xenografts = details: cited from earlier work
# [3] = tested on: Histone Deacetylase in the baboon brain; assay: Baboon brain PET imaging with graphical analysis; assay type: in vivo; details: for average reduction in Vd of [^18F]FAHA: comparison of 0.5 and 0.25 mg/kg
# [4] = Compartment modelling of [^18F]FAC uptake in baboon brain; assay type: in vivo; details: one animal; fixed for all four studies
# Summary of the method: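 Two baboons. Arterial blood was sampled every 5 s for 2 min, then at longer intervals, centrifuged, and plasma counted. Brain time-activity curves from studies with the injected labelled metabolite were fitted with one- and two-compartment models. Fitted rate constants were fixed across studies to estimate metabolite brain uptake from peripheral radiotracer metabolism, using the metabolite fraction of arterial plasma input.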
# Log D = assay type: physicochemical
# plasma proteins = assay: Plasma protein binding; assay type: in vitro ADME
# [5] = Stability of [^18F]FAHA in medium alone; assay type: in vitro ADME; details: incubated in medium alone; no detection of [^18F]FAC
# Plasma protein binding = assay type: in vitro ADME; details: plasma
# [6] = In vitro whole blood and plasma incubation, radio-TLC; assay type: in vitro ADME, baboon
# Summary of the method: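 Arterial whole blood or plasma (0.5 ml) came from one baboon 1 h after HDAC-inhibitor pretreatment (0.25 mg/kg), just before radiotracer dosing. Radiotracer was added at room temperature. Percent intact radiotracer was measured by radio-TLC after 10, 20 and 30 min.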
structure (smiles),measurement,setting,value
"O=C(CCCCCCC(=O)Nc1ccccc1)NO [SAHA, suberanilohydroxamic acid]",clinical doses well tolerated,[1],> 5 mg/kg
same,effect on rate of metabolism of [^18F]FAHA in baboon plasma,"[2]; SAHA 0.25, 0.5, 1.0 mg/kg iv, dose dependent manner",decrease the rate of metabolism
same,effect on [^18F]FAHA radiotracer uptake,HDAC; rat brain study,inhibit radiotracer uptake
same,effect on [^18F]FAHA radiotracer uptake,tumor xenografts; rodent tumor xenograft study,inhibit radiotracer uptake
same,average % reduction in Vd of [^18F]FAHA,"[3]; 0.25 mg/kg, Brooke",12 ± 12%
same,average % reduction in Vd of [^18F]FAHA,"[3]; 0.25 mg/kg, Lulu",25 ± 8%
same,average reduction in Vd of [^18F]FAHA,[3]; 0.25 mg/kg,25± 5%
same,average reduction in Vd of [^18F]FAHA,[3]; 0.5 mg/kg,30± 9%
same,average % reduction in Vd of [^18F]FAHA,"[3]; 1 mg/kg, Brooke, averaged over all 6 ROIs (excluding global)",43 ± 7%
same,average % reduction in Vd of [^18F]FAHA,"[3]; 1 mg/kg, Lulu, averaged over all 6 ROIs (excluding global)",52 ± 8%
"O=C(O)C[18F] [[^18F]FAC, [^18F]fluoroacetate]","K1 (2 compartment model, brain uptake of metabolite)",[4],0.018 ml/min/cc
same,k2 (2 compartment model),[4],0.04 min⁻¹
same,k3 (2 compartment model),[4],0.008 min⁻¹
same,k4 (2 compartment model),[4],.003 min⁻¹
same,logD,Log D,0.70
same,% of activity unbound to plasma proteins,plasma proteins,57.2%
"O=C(C[18F])NCCCCCC(=O)Nc1ccccc1 [[^18F]FAHA, 6-([^18F]fluoroacetamido)-1-hexanoicanilide]",% Unmetabolized [^18F]FAHA in baboon plasma,"[2]; animal 1, Baseline, 1min after bolus injection",45%
same,% Unmetabolized [^18F]FAHA in baboon plasma,"[2]; animal 1, Baseline, 5min",2%
same,% Unmetabolized [^18F]FAHA in baboon plasma,"[2]; animal 1, Baseline, 10min",1%
same,% Unmetabolized [^18F]FAHA in baboon plasma,"[2]; animal 1, SAHA 0.25mg/kg iv 1 hour before, 1min",84%
same,% Unmetabolized [^18F]FAHA in baboon plasma,"[2]; animal 1, SAHA 0.25mg/kg iv 1 hour before, 2min",35%
same,% Unmetabolized [^18F]FAHA in baboon plasma,"[2]; animal 1, SAHA 0.25mg/kg iv 1 hour before, 5min",10%
same,% Unmetabolized [^18F]FAHA in baboon plasma,"[2]; animal 1, SAHA 0.25mg/kg iv 1 hour before, 10min",6%
same,% Unmetabolized [^18F]FAHA in baboon plasma,"[2]; animal 1, SAHA 0.5mg/kg iv 1 hour before, 1min",78%
same,% Unmetabolized [^18F]FAHA in baboon plasma,"[2]; animal 1, SAHA 0.5mg/kg iv 1 hour before, 2min",39%
same,% Unmetabolized [^18F]FAHA in baboon plasma,"[2]; animal 1, SAHA 0.5mg/kg iv 1 hour before, 5min",14%
same,% Unmetabolized [^18F]FAHA in baboon plasma,"[2]; animal 1, SAHA 0.5mg/kg iv 1 hour before, 10min",7%
same,% Unmetabolized [^18F]FAHA in baboon plasma,"[2]; animal 1, SAHA 1.0mg/kg iv 1 hour before, 1min",86%
same,% Unmetabolized [^18F]FAHA in baboon plasma,"[2]; animal 1, SAHA 1.0mg/kg iv 1 hour before, 2min",34%
same,% Unmetabolized [^18F]FAHA in baboon plasma,"[2]; animal 1, SAHA 1.0mg/kg iv 1 hour before, 5min",22%
same,% Unmetabolized [^18F]FAHA in baboon plasma,"[2]; animal 1, SAHA 1.0mg/kg iv 1 hour before, 10min",10%
same,% Unmetabolized [^18F]FAHA in baboon plasma,"[2]; animal 2, Baseline, 1min",52%
same,% Unmetabolized [^18F]FAHA in baboon plasma,"[2]; animal 2, Baseline, 2min",6%
same,% Unmetabolized [^18F]FAHA in baboon plasma,"[2]; animal 2, Baseline, 5min",2%
same,% Unmetabolized [^18F]FAHA in baboon plasma,"[2]; animal 2, Baseline, 10min",1%
same,% Unmetabolized [^18F]FAHA in baboon plasma,"[2]; animal 2, SAHA 0.25mg/kg iv 1 hour before, 1min",87%
same,% Unmetabolized [^18F]FAHA in baboon plasma,"[2]; animal 2, SAHA 0.25mg/kg iv 1 hour before, 2min",49%
same,% Unmetabolized [^18F]FAHA in baboon plasma,"[2]; animal 2, SAHA 0.25mg/kg iv 1 hour before, 5min",11%
same,% Unmetabolized [^18F]FAHA in baboon plasma,"[2]; animal 2, SAHA 0.25mg/kg iv 1 hour before, 10min",5%
same,% Unmetabolized [^18F]FAHA in baboon plasma,"[2]; animal 2, SAHA 0.5mg/kg iv 1 hour before, 1min",78%
same,% Unmetabolized [^18F]FAHA in baboon plasma,"[2]; animal 2, SAHA 0.5mg/kg iv 1 hour before, 2min",50%
same,% Unmetabolized [^18F]FAHA in baboon plasma,"[2]; animal 2, SAHA 0.5mg/kg iv 1 hour before, 5min",14%
same,% Unmetabolized [^18F]FAHA in baboon plasma,"[2]; animal 2, SAHA 0.5mg/kg iv 1 hour before, 10min",6%
same,% Unmetabolized [^18F]FAHA in baboon plasma,"[2]; animal 2, SAHA 1.0mg/kg iv 1 hour before, 1min",85%
same,% Unmetabolized [^18F]FAHA in baboon plasma,"[2]; animal 2, SAHA 1.0mg/kg iv 1 hour before, 5min",26%
same,% Unmetabolized [^18F]FAHA in baboon plasma,"[2]; animal 2, SAHA 1.0mg/kg iv 1 hour before, 10min",20%
same,peak uptake in rat brain,HDAC,0.44 % ID/g
same,stability in medium alone,[5],stable up to 2 h
same,tumor to muscle ratios,tumor xenografts; between 30–60 min post-injection,2.2–2.4
same,peak uptake in tumor xenografts,"tumor xenografts; peak at 30 min, rats implanted with carcinoma cells",0.43 %ID/g
same,fraction unbound,Plasma protein binding,0.539 ± 0.0176
same,peak brain uptake relative to [^18F]FAC,[3]; TACs in the same baboon,more than five times greater
same,% Unmetabolized [^18F]FAHA after incubation in vitro (radio-TLC),"[6]; Blood-post (1h after SAHA administration, 0.25 mg/kg), time 10",16%
same,% Unmetabolized [^18F]FAHA after incubation in vitro (radio-TLC),"[6]; Blood-post, time 20",0%
same,% Unmetabolized [^18F]FAHA after incubation in vitro (radio-TLC),"[6]; Blood-post, time 30",0%
same,% Unmetabolized [^18F]FAHA after incubation in vitro (radio-TLC),"[6]; Blood-pre (before SAHA pretreatment), time 10, room temperature",13%
same,% Unmetabolized [^18F]FAHA after incubation in vitro (radio-TLC),"[6]; Blood-pre, time 20",0%
same,% Unmetabolized [^18F]FAHA after incubation in vitro (radio-TLC),"[6]; Blood-pre, time 30",0%
same,% Unmetabolized [^18F]FAHA after incubation in vitro (radio-TLC),"[6]; Plasma-post (1h after SAHA administration), time 10",96%
same,% Unmetabolized [^18F]FAHA after incubation in vitro (radio-TLC),"[6]; Plasma-post, time 20",96%
same,% Unmetabolized [^18F]FAHA after incubation in vitro (radio-TLC),"[6]; Plasma-post, time 30",94%
same,% Unmetabolized [^18F]FAHA after incubation in vitro (radio-TLC),"[6]; Plasma-pre (before SAHA pretreatment), time 10",98%
same,% Unmetabolized [^18F]FAHA after incubation in vitro (radio-TLC),"[6]; Plasma-pre, time 20",94%
same,% Unmetabolized [^18F]FAHA after incubation in vitro (radio-TLC),"[6]; Plasma-pre, time 30",94%

# — paper PMC3167688 (Nuclear medicine and biology, 2009)
